# Assay results published in the RNAGym collection of RNA variant scans (doi:10.1126/science.aae0568).
# Fewer inactive variants are shown than the library holds.
# B1: tRNA (parent)
# chain: GUUCCGUUGGCGUAAUGGUAACGCGUCUCCCUCCUAAGGAGAAGACUGCGGGUUCGAGUCCCGUACGGAACG
# Variants of: B1
# Experiment: yeast fitness relative to wild type (ratio to wild type); higher = fitter; tRNA-Arg(CCU), competitive growth, 37 C, YPD
# Summary of the method: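 The tRNA-Arg(CCU) gene variants were made by chemical synthesis with a 3% per-site mutation rate at 69 sites and inserted at the native genomic locus of Saccharomyces cerevisiae. After pooling, the strains were competed in YPD at 37°C for 24 hours in six parallel replicates. Gene amplicons from the start population and each end population were read by 100-nucleotide paired-end sequencing, and Darwinian fitness relative to wild type was taken from genotype frequency changes. Genotypes needed ≥ 100 starting reads, and estimates < 0.5 were set to 0.5.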
row,Variant,yeast fitness
1,C4U C11U C22G A45U,≤ 0.5
2,C4U G41C C61A,≤ 0.5
3,C4U A40U A42U C46U,≤ 0.5
4,C4U A37U G52A,≤ 0.5
5,C4U C66U,0.978
6,C4U G39C U59G C62A,≤ 0.5
7,C4U C11G A45U,0.545
8,C4U A21C G44A,≤ 0.5
9,C4U C46A G67C,≤ 0.5
10,C4U C61U A70G,0.777
11,C4U C31U A43U G48A U53A,≤ 0.5
12,C4U A40G U53G A57C C60G A65U,0.583
13,C4U C24U C27G,≤ 0.5
14,C4U G12A A40U A69C,0.56
15,C4U G6A A36C,≤ 0.5
16,C4U A42G C66A,≤ 0.5
17,C4U G25A U54A,≤ 0.5
18,C4U C22G U28C U59C,≤ 0.5
19,C4U C24U A43G C60U C61G,≤ 0.5
20,C4U C5G C29G C31G A37C G63A,0.542
21,C4U G23C A36C C55G A57U G67A,≤ 0.5
22,C4U C5G G18C C34U A69C,≤ 0.5
23,C4U A21G U32A A40C C46A,0.769
24,C4U G18A C22U A40C,≤ 0.5

row,Variant,yeast fitness
1,C4U C11U G44C C49U A70U,≤ 0.5
2,C4U C5G U28C C61A,≤ 0.5
3,C4U A21G C22A C46A,0.563
4,C4U C30A U59C A69C,0.568
5,C4U A20U U53C G67C,≤ 0.5
6,C4U G6C C33A A40C G41A U59A U64A C66G,≤ 0.5
7,C4U G12C U28G C62G A70U,≤ 0.5
8,C4U A57G G58C,0.736
9,C4U C55U,0.694
10,C4U A20U U47G G58A C62A,≤ 0.5
11,C4U C11U C34G A40C G51C,0.534
12,C4U A42C G58A,0.567
13,C4U C5G U7G C33A A70U,≤ 0.5
14,C4U C27G A65U,≤ 0.5
15,C4U G23A U28C G56C,≤ 0.5
16,C4U C5G C60A,≤ 0.5
17,C4U C22G U59C,0.712
18,C4U C24G C49U C60U C61A,0.58
19,C4U G25A C66U,0.75
20,C4U C11U G25C,0.747
21,C4U C24A C30G A65U C66A,≤ 0.5
22,C4U G6A G25A U53A C66A,≤ 0.5
23,C4U G25C,0.999
24,C4U G41C,0.819

row,Variant,yeast fitness
1,C4U A37C,0.884
2,C4U C11G C29U C62U G67C,≤ 0.5
3,C4U C55U A65G,0.554
4,C4U C31U C55G U59A,0.546
5,C4U C60U C62A,≤ 0.5
6,C4U C30U C31G,0.583
7,C4U G38C A65G,0.621
8,C4U A20U A40U G67C,≤ 0.5
9,C4U C24U C55U,≤ 0.5
10,C4U C30U U54A,≤ 0.5
11,C4U G38A,0.919
12,C4U G38C,0.825
13,C4U C27A,0.737
14,C4U C27G,0.656
15,C4U C27U,1.02
16,C4U A20U C46A,1.02
17,C4U G12A A14G G18A C30G C46U,≤ 0.5
18,C4U G9A U54A,≤ 0.5
19,C4U C33A U54C,≤ 0.5
20,C4U G10A C22U G44C,≤ 0.5
21,C4U G10C A36U,0.659
22,C4U C34A C46U U47A,≤ 0.5
23,C4U C31U A40U A69U,0.625
24,C4U C29A G52C C55A U59G,0.554

row,Variant,yeast fitness
1,C4U A36G G44C G63A,0.572
2,C4U C27U U64C,0.757
3,C4U G12A A20G C22U G68C,≤ 0.5
4,C4U A37G G39C A65G,≤ 0.5
5,C4U C24U A36C,≤ 0.5
6,C4U C29A G52C U54C C55A U59G,≤ 0.5
7,C4U C22G U28A A36U A65U,≤ 0.5
8,C4U G12A A42U,≤ 0.5
9,C4U C29U C31U,0.538
10,C4U C11U C31G C46A G63C A65U,≤ 0.5
11,C4U G9A C34U A36G C55G A57U G67A,≤ 0.5
12,C4U C11U C30G,≤ 0.5
13,C4U G12C A21C C29G A36G C46U G58A,≤ 0.5
14,C4U A20U U35A G38A,≤ 0.5
15,C4U G6A G44C A69U A70G,≤ 0.5
16,C4U A57U A70U,0.578
17,C4U C5G G41A,0.505
18,C4U C33U,0.789
19,C4U C33G,0.722
20,C4U C11A A14C U28A C31U A37U G39A A42G,0.645
21,C4U C11U G44C,0.702
22,C4U G12C C30G A36C,≤ 0.5
23,C4U C11G G18C U47A G63A,≤ 0.5
24,C4U C30A C66U,0.82

row,Variant,yeast fitness
1,C4U C27U U35C C61G,≤ 0.5
2,C4U C34G G52U,0.62
3,C4U G6C C30G,≤ 0.5
4,C4U C5G G9A G51C,≤ 0.5
5,C4U C24G C34A A45C G56A C61A A65C A69C A70G,0.597
6,C4U G38C C61U C66U,≤ 0.5
7,C4U G9A G39A G44C,≤ 0.5
8,C4U C11A C22U A42U,0.577
9,C4U C24A G44C G50C U54G C61G,≤ 0.5
10,C4U A37C G50C A57G,≤ 0.5
11,C4U C24G A36C A70C,≤ 0.5
12,C4U C22G U28A A36U C55G C62U,≤ 0.5
13,C4U C31U A37U G67A G68A,≤ 0.5
14,C4U C33G A70G,≤ 0.5
15,C4U A21U U26G G58A,0.522
16,C4U C11U A43U C55G,≤ 0.5
17,C4U C31G U47C G48C,≤ 0.5
18,C4U A21C C27G A43C G48A C66A,≤ 0.5
19,C4U A42U C61G,0.593
20,C4U G25C C34U A65U,≤ 0.5
21,C4U C22G C27U G50A G63A,≤ 0.5
22,C4U C24A A43G G63C,≤ 0.5
23,C4U G25A A36C A70G,≤ 0.5
24,C4U C5A U59C C60G,≤ 0.5

row,Variant,yeast fitness
1,C4U C27A C31U C60G,≤ 0.5
2,C4U A45C C61U,0.738
3,C4U G12C C49A U64C,≤ 0.5
4,C4U G17C G18C C22A C60A C66U,≤ 0.5
5,C4U A43C A65U,0.75
6,C4U G9A G67A,0.598
7,C4U C5G A15C A42C,≤ 0.5
8,C4U A21C C30A C31G U32C G41C C55U,≤ 0.5
9,C4U G12A C60A,≤ 0.5
10,C4U C22U G23A,≤ 0.5
11,C4U C22G C33A A36C A43G C55G,0.742
12,C4U C11U U35A,0.523
13,C4U A36C G63A,0.536
14,C4U G12C C29U C31U U54G A65U G67A,≤ 0.5
15,C4U C24A A57U C60A G68C,≤ 0.5
16,C4U G25C A45C C46A,0.733
17,C4U G10C A21G C30A G38C C46U A70C,≤ 0.5
18,C4U G39A A42G G67A,≤ 0.5
19,C4U G10A C11G A20G C27G C29U A65U,≤ 0.5
20,C4U A42G C49U,0.704
21,C4U C34G U35A A42U C60U,≤ 0.5
22,C4U C24U C30A,0.597
23,C4U G10C G48C G63C G67A,≤ 0.5
24,C4U A21C G25A C30A C31G U32C G41C,≤ 0.5

row,Variant,yeast fitness
1,C4U C60G G63C,≤ 0.5
2,C4U G39A A42G G63A G67A,≤ 0.5
3,C4U C11A G12A G48A A57C,≤ 0.5
4,C4U G18A A21C A36U,≤ 0.5
5,C4U C30A A45G C55G A65G,0.636
6,C4U A37U C66A,0.542
7,C4U G12C U54G,≤ 0.5
8,C4U A37G G39C,≤ 0.5
9,C4U G38C G50A A70G,≤ 0.5
10,C4U A21G U28G C60A,≤ 0.5
11,C4U A42C C55U,≤ 0.5
12,C4U G9A C22G A42U G68C,≤ 0.5
13,C4U A40G A65U,0.596
14,C4U A21C A57U,≤ 0.5
15,C4U A37C G38A,0.613
16,C4U G6A U8G C31U C49A G67A,≤ 0.5
17,C4U G12A U28A A42C,0.515
18,C4U C46U A69C,0.817
19,C4U C46U A69U,1.16
20,C4U A21G C46A G68C,0.544
21,C4U C24G U26A U28G C66A,≤ 0.5
22,C4U C49A C66U,0.612
23,C4U C30A A43G,0.728
